{"source": "paper PMC4902274", "about": "(Hypertension, 2014)", "molecules": {"B1": {"name": "human prorenin: unlabeled human prorenin (protein, UniProt P00797 24-406, looked up)", "pro-form": "LPTDTTTFKRIFLKRMPSIRESLKERGVDMARLGPEWSQPMKRLTLGNTTSSVILTNYMDTQYYGEIGIGTPPQTFKVVFDTGSSNVWVPSSKCSRLYTACVYHKLFDASDSSSYKHNGTELTLRYSTGTVSGFLSQDIITVGGITVTQMFGEVTEMPALPFMLAEFDGVVGMGFIEQAIGRVTPIFDNIISQGVLKEDVFSFYYNRDSENSQSLGGQIVLGGSDPQHYEGNFHYINLIKTGVWQIQMKGVSVGSSTLLCEDGCLALVDTGASYISGSTSSIEKLMEALGAKKRLFDYVVKCNEGPTLPDISFHLGGKEYTLTSADYVFQESYSSKKLCTLAIHAMDIPPPTGPTWALGATFIRKFYTEFDRRNNRIGFALAR", "modifications": "pro-form"}, "B2": {"name": "prorenin: prorenin; species not stated at the place (protein, UniProt P00797 24-406, looked up)", "pro-form": "B1 pro-form", "modifications": "pro-form"}, "B3": {"name": "mouse prorenin: unlabeled mouse prorenin (protein, UniProt P06281 22-402, looked up)", "pro-form": "LPTRTATFERIPLKKMPSVREILEERGVDMTRLSAEWGVFTKRPSLTNLTSPVVLTNYLNTQYYGEIGIGTPPQTFKVIFDTGSANLWVPSTKCSRLYLACGIHSLYESSDSSSYMENGSDFTIHYGSGRVKGFLSQDSVTVGGITVTQTFGEVTELPLIPFMLAKFDGVLGMGFPAQAVGGVTPVFDHILSQGVLKEEVFSVYYNRGSHLLGGEVVLGGSDPQHYQGNFHYVSISKTDSWQITMKGVSVGSSTLLCEEGCAVVVDTGSSFISAPTSSLKLIMQALGAKEKRIEEYVVNCSQVPTLPDISFDLGGRAYTLSSTDYVLQYPNRRDKLCTLALHAMDIPPPTGPVWVLGATFIRKFYTEFDRHNNRIGFALAR", "modifications": "pro-form"}}, "key": {"SH-SY5Y cells": {"system": "SH-SY5Y cells", "assay": "Intracellular calcium / calcium influx in SH-SY5Y cells", "format": "cell-based, human", "details": "for inhibition of prorenin-induced calcium influx: 1 μmol/L inhibitor"}, "PRR": {"system": "PRR", "details": "cited from earlier work"}, "hypertensive RA mice [1]": {"system": "hypertensive RA mice", "details": "systemic enalapril; cited from earlier work"}, "[2]": {"system": "prorenin-induced hypertension, C57Bl/6J mice", "details": "cited from earlier work"}, "hypertensive RA mice [3]": {"system": "hypertensive RA mice", "assay": "Acute intracerebroventricular infusion, BP in renin-angiotensinogen", "format": "in vivo, mouse", "details": "losartan 3 mmol/L, 10-minute icv infusion, n=4", "outline": "(§1)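 Test compound, scrambled peptide (1 mmol/L, control) or losartan was infused intracerebroventricularly over 10 minutes into hypertensive mice. BP was traced in real time before, during and after the infusion. The read-out was change in mean arterial pressure (ΔMAP).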"}, "[4]": {"system": "DOCA-salt hypertension, mice", "details": "icv infusion of losartan; cited from earlier work"}, "normotensive SHAM mice": {"system": "normotensive SHAM mice", "assay": "Acute intracerebroventricular infusion, BP in normotensive SHAM mice", "format": "in vivo, mouse", "details": "icv PRO20 1 mmol/L or losartan 3 mmol/L, n=4"}, "[5]": {"system": "DOCA-salt hypertensive mice", "format": "in vivo, mouse", "details": "losartan 3 mmol/L, 10-minute icv infusion, n=5", "outline": "as §1"}, "[6]": {"system": "ERK-1/2 phosphorylation, Neuro-2A cells", "assay": "ERK-1/2 phosphorylation in Neuro-2A cells", "format": "cell-based, mouse", "outline": "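Neuro-2A cells were kept in serum-free medium overnight, then pretreated with losartan 10 μmol/L for 30 minutes. They were then exposed for 15 minutes to prorenin (4 nmol/L), HRP (1 μmol/L) or test peptide (1 μmol/L). Total and phosphorylated ERK-1/2 were measured by Western blot. PRR knockdown cells were transfected with AAV-PRR-shRNA for 3 days.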"}, "ERK-1/2": {"system": "ERK-1/2", "details": "cited from earlier work"}, "diabetic nephropathy": {"system": "diabetic nephropathy", "details": "cited from earlier work"}, "[7]": {"system": "diabetic hypertensive rats", "details": "cited from earlier work"}, "prorenin": {"system": "prorenin", "details": "cited from earlier work"}, "[8]": {"system": "spontaneously hypertensive rats", "details": "cited from earlier work"}, "[9]": {"target": "(pro)renin receptor (PRR), human brain (Homo sapiens, UniProt O75787)", "sequence (O75787 17-350)": "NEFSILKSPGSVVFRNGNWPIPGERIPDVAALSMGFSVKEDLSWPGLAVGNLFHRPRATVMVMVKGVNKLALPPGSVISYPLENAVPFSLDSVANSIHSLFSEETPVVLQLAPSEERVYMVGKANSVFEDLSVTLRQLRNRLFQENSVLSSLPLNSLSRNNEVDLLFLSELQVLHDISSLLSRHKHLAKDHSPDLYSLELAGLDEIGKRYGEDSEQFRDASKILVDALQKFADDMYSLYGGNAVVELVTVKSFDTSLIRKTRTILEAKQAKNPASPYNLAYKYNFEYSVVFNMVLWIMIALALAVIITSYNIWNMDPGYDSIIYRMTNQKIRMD", "assay": "PRO20-FITC fluorescence binding to human brain sections", "details": "PRO20-FITC 1 nmol/L, unlabeled human prorenin 1 μmol/L, human PVN", "outline": "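Human PVN sections were incubated with FITC-labelled test peptide, 1 nmol/L with or without unlabelled human prorenin 1 μmol/L. For a concentration series (0.2, 0.5, 1, 2, 5 nmol/L), n=5–6 per concentration. Nuclei were stained with DAPI. Relative fluorescence units were total fluorescence density minus background in each image.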"}, "[10]": {"system": "plasminogen-activator inhibitor 1 release", "details": "prorenin 4 nmol/L; cited from earlier work"}, "[11]": {"system": "prorenin-induced hypertension, C57Bl/6J mice", "assay": "Pressor response to acute intracerebroventricular infusion of mouse prorenin", "format": "in vivo", "details": "mouse prorenin 2.4 μmol/L + scrambled peptide 100 μmol/L, 3 μL/min for 10 minutes, icv"}, "[12]": {"target": "(pro)renin receptor (PRR), mouse brain (Mus musculus, UniProt Q9CYN9)", "sequence (Q9CYN9 18-350)": "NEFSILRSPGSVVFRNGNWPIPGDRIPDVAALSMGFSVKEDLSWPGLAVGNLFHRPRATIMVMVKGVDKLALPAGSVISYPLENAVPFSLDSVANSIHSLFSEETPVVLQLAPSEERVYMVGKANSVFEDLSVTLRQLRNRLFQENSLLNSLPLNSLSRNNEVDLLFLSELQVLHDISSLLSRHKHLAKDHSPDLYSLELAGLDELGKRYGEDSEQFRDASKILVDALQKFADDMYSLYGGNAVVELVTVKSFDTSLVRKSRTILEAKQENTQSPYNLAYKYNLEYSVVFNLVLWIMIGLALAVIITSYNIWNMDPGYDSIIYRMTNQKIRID", "assay": "PRO20-FITC fluorescence binding to mouse brain sections", "details": "PRO20-FITC 5 nmol/L, unlabeled mouse prorenin 1 μmol/L, mouse PVN", "outline": "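Mouse PVN sections were incubated with FITC-labelled test peptide, 5 nmol/L with or without unlabelled mouse prorenin 1 μmol/L. For a concentration series (1, 2, 5, 10, 20 nmol/L), n=5–6 per concentration. PVN from neuron-specific PRR-knockout mice was also examined. Nuclei were stained with DAPI. Relative fluorescence units were total fluorescence density minus background per image.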"}, "[13]": {"details": "human prorenin 4 nmol/L, n=7–11/group"}}}
{"molecule": "Nc1ncnc2c1ncn2[C@@H]1O[C@H](COP(=O)(O)OP(=O)(O)OP(=O)(O)O)[C@@H](O)[C@H]1O", "note": "[ATP]", "values": [{"measurement": "intracellular calcium in SH-SY5Y cells", "setting": "SH-SY5Y cells; ATP 1 μmol/L, Fluo-4-AM, n=7–11/group", "value": "increased intracellular calcium"}]}
{"molecule": "COCCCOc1cc(C[C@@H](C[C@H](N)[C@@H](O)C[C@H](C(=O)NCC(C)(C)C(N)=O)C(C)C)C(C)C)ccc1OC", "note": "[aliskiren]", "values": [{"measurement": "effect on renin or prorenin binding to the PRR", "setting": "PRR", "value": "does not alter renin or prorenin binding to the PRR"}]}
{"molecule": "C[C@H](CS)C(=O)N1CCC[C@H]1C(=O)O", "note": "[captopril]", "values": [{"measurement": "inhibition of prorenin-induced calcium influx", "setting": "SH-SY5Y cells; [13]", "value": "completely blocked"}]}
{"molecule": "CCOC(=O)[C@H](CCc1ccccc1)N[C@@H](C)C(=O)N1CCC[C@H]1C(=O)O", "note": "[enalapril]", "values": [{"measurement": "effect on BP in RA mice, systemic", "setting": "hypertensive RA mice [1]", "value": "did not normalize BP"}]}
{"molecule": "CCCCc1nc(Cl)c(CO)n1Cc1ccc(-c2ccccc2-c2nn[nH]n2)cc1", "note": "[losartan]", "values": [{"measurement": "effect on prorenin-induced hypertension", "setting": "[2]; icv infusion of losartan", "value": "abolishes prorenin-induced hypertension"}, {"measurement": "effect on mean arterial BP (MAP)", "setting": "hypertensive RA mice [3]", "value": "reduced mean arterial BP"}, {"measurement": "effect on development of DOCA-salt hypertension", "setting": "[4]", "value": "totally prevents the development of DOCA-salt hypertension"}, {"measurement": "effect on MAP in normotensive mice", "setting": "normotensive SHAM mice", "value": "did not alter MAP"}, {"measurement": "inhibition of prorenin-induced calcium influx", "setting": "SH-SY5Y cells; [13]", "value": "completely blocked"}, {"measurement": "inhibition of Ang II-induced intracellular calcium increase", "setting": "SH-SY5Y cells; losartan 1 μmol/L vs Ang II 10 nmol/L, n=7–11/group", "value": "blocked"}, {"measurement": "effect on mean arterial BP (MAP)", "setting": "[5]", "value": "reduced mean arterial BP"}, {"measurement": "inhibition of prorenin-induced ERK-1/2 phosphorylation", "setting": "[6]; losartan, prorenin", "value": "partially blocked"}]}
{"molecule": "Ang II: major bioactive peptide of the RAS", "values": [{"measurement": "intracellular calcium in SH-SY5Y cells", "setting": "SH-SY5Y cells; Ang II 10 nmol/L, Fluo-4-AM, n=7–11/group", "value": "increased intracellular calcium levels"}]}
{"molecule": "RILLKKMPSV [HRP]", "values": [{"measurement": "inhibition of binding of prorenin to the PRR", "setting": "PRR", "value": "no direct inhibitory effect on the binding of prorenin to the PRR"}, {"measurement": "ERK-1/2 phosphorylation in the retina", "setting": "ERK-1/2", "value": "increases phosphorylation of extracellular signal–regulated protein kinase 1 and 2"}, {"measurement": "effect on diabetic nephropathy in rats", "setting": "diabetic nephropathy; development", "value": "prevent the development of diabetic nephropathy in rats without affecting hyperglycemia"}, {"measurement": "effect on established diabetic nephropathy in rats", "setting": "diabetic nephropathy; established", "value": "induce regression of established diabetic nephropathy"}, {"measurement": "effect on beneficial effects of aliskiren on vascular dysfunction", "setting": "[7]", "value": "counteracts the beneficial effects of aliskiren"}, {"measurement": "conformational change and nonproteolytic activation of prorenin on binding to PRR", "setting": "prorenin", "value": "inhibits the conformational change and nonproteolytic activation of prorenin"}, {"measurement": "phosphorylated ERK-1/2 levels, peptide alone", "setting": "[6]; PRO20 or HRP alone, 1 μmol/L, 15 minutes, losartan 10 μmol/L", "value": "unaffected"}, {"measurement": "effect on cardiac fibrosis", "setting": "[8]", "value": "attenuates the development of cardiac fibrosis"}]}
{"molecule": "B1", "values": [{"measurement": "intracellular calcium in SH-SY5Y cells", "setting": "SH-SY5Y cells; [13]", "value": "increased neuronal intracellular calcium"}, {"measurement": "calcium influx induced relative to Ang II", "setting": "SH-SY5Y cells; human prorenin vs Ang II, SH-SY5Y cells", "value": "to a degree similar to that of Ang II"}, {"measurement": "inhibition of PRO20-FITC binding by unlabeled prorenin", "setting": "[9]", "value": "eliminated PRO20-FITC binding"}]}
{"molecule": "B2", "values": [{"measurement": "ERK-1/2 phosphorylation", "setting": "[6]; prorenin alone, serum-free medium", "value": "markedly increased ERK-1/2 phosphorylation"}, {"measurement": "Ang II-dependent plasminogen-activator inhibitor 1 release", "setting": "[10]", "value": "increased Ang II–dependent plasminogen-activator inhibitor 1 release"}]}
{"molecule": "B3", "values": [{"measurement": "BP in conscious wild-type mice", "setting": "[2]; icv mouse prorenin 2.4 μmol/L, conscious wild-type C57Bl/6J mice", "value": "increases BP"}, {"measurement": "BP during intracerebroventricular infusion of prorenin", "setting": "[11]", "value": "induced a rapid increase in BP"}, {"measurement": "inhibition of PRO20-FITC binding by unlabeled prorenin", "setting": "[12]", "value": "completely blocked"}]}
